Screening results as filed in PubChem.
HKDC1 inhibitor: HKDC1 hexokinase inhibitors, primary screen, biochemical, fluorescence, uHTS; recombinant HKDC1, G6PDH/diaphorase resazurin coupled fluorescence; inhibition, % at 20 µM; 0.16% of 340,000 active; AID 493160, 2011;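 active = inhibition above about 35% when tested at 20 µM, limit read from the data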
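Test system: HK5 enzyme. Quantity: 5 µg/mL HK5 final. Reagent: glucose and ATP substrates. Schedule: 90 min reaction incubation at room temperature, dark. Technique: resazurin-to-resorufin fluorescence via G6PDH and diaphorase coupling, 525/613 nm. Control set: DMSO wells with and without enzyme mix.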
A3G deaminase: APOBEC3G DNA deaminase inhibitors, primary screen, biochemical, fluorescence, single-stranded DNA substrate, uHTS; recombinant A3G, ssDNA deamination FAM/TAMRA fluorescence; AID 493012, 2011; 0.28% of 330,000 active; DNA dC->dU-editing enzyme APOBEC-3G (Homo sapiens), Q9HC16; inhibition, % at 20 µM;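 active = inhibition of at least 40% at 20 µM, with no more than 30% in the related APOBEC3A deaminase screen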
PfGluPho inh: PfG6PD enzyme inhibitors, primary screen, biochemical, fluorescence intensity, uHTS. inhibition, % at 20 µM. PfGluPho enzyme, NADPH resazurin-diaphorase fluorescence. AID 504690, 2011. 0.78% of 350,000 active. glucose-6-phosphate dehydrogenase-6-phosphogluconolactonase (Plasmodium falciparum 3D7);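 active = inhibition reaching at least a set limit at 20 µM in the primary screen, cut at about 59% in these data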
APOBEC3A inh: APOBEC3A ssDNA deaminase inhibitors, primary screen, selectivity assay for APOBEC3G inhibitor project, biochemical, FAM/TAMRA oligo cleavage fluorescence. recombinant A3A, FAM/TAMRA ssDNA deamination fluorescence. DNA dC->dU-editing enzyme APOBEC-3A (Homo sapiens), P31941. inhibition, % at 20 µM. 0.41% of 330,000 active;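 active = at least 40% inhibition at 20 µM here, with at most 30% in a related deaminase screen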
Target sequence (P31941 whole entry, looked up): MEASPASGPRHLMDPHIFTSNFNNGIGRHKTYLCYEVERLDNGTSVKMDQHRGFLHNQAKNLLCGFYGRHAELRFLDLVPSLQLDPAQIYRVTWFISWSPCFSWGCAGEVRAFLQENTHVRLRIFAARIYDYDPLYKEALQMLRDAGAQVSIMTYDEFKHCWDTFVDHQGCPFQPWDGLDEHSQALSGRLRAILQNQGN
UBC9 SUMO inh: inhibitors of in vitro SUMOylation cascade, primary screen, biochemical, HTRF, uHTS | 0.36% of 290,000 active | inhibition, % at 35 µM | SUMO-conjugating enzyme UBC9 (Homo sapiens), P63279 | HTRF SUMOylation assay, SAE1/SAE2 + UBC9; in the data active = inhibition above about 50%, passing the limit was not always enough
PfM18AAP inh-1: PfM18AAP inhibitors, malaria aminopeptidase, primary screen, biochemical, QFRET, recombinant enzyme; H-Glu-NHMec fluorogenic cleavage; inhibition, % at 7.35 µM; 1.2% of 290,000 active;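 active = inhibition above the campaign mean inhibition over all tested compounds plus 3 SD, cut at about 28% in these data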
PfM18AAP inh-2: PfM18AAP inhibitors, malaria aminopeptidase, confirmation, biochemical, QFRET, recombinant enzyme, triplicate | shares compounds with PfM18AAP inh-1 | H-Glu-NHMec fluorogenic cleavage | inhibition, % at 7.35 µM | 28% of 2,400 active;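 active = mean inhibition over replicate wells above the hit cutoff set for the earlier primary screen, cut at about 29% in these data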
CTSL1 counter: cathepsin L1 inhibitors, retest, confirmation, counter-screen for PFM18AAP inhibitor project, biochemical, QFRET, triplicate; shares compounds with PfM18AAP inh-1; purified cathepsin L1, Z-Leu-Arg-MCA fluorescence; inhibition, % at 5.96 µM; 2,400 tested, under 10 active; AID 2178, 2009;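 active = average inhibition across replicates above the hit cutoff set in the earlier primary screen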
Target sequence (P07711 whole entry, looked up): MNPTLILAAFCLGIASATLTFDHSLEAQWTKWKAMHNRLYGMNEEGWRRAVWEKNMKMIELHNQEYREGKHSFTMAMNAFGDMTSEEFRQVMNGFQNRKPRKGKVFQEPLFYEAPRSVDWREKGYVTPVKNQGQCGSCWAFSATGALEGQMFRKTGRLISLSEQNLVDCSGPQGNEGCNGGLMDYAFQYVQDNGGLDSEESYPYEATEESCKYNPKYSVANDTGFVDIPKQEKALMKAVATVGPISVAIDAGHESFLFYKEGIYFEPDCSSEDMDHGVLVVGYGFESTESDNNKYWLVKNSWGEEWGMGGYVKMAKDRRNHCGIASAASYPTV
A number is an active result; - = inactive; . = not tested or not shown. In the library only some 2.4% were active in any assay of this set; here they are far more common.

SMILES | HKDC1 inhibitor | A3G deaminase | PfGluPho inh | APOBEC3A inh | UBC9 SUMO inh | PfM18AAP inh-1 | PfM18AAP inh-2 | CTSL1 counter
O=C(CSc1nnnn1-c1ccc(F)cc1)c1ccc(O)c(O)c1 | - | . | - | . | - | 47 | 28 | -
Cc1cc(C)nc(N/N=C/C2=C(N3CCOCC3)C(=C/c3ccccc3)/CC2)n1 | - | - | - | - | - | 36 | - | -
CCC1S/C(=C(\C#N)C(=O)NCc2ccco2)N(c2ccc(F)cc2)C1=O (stereo not given) | - | - | - | - | - | - | . | .
CCCCn1c(SC(C)C(=O)c2ccc(OC)cc2)nc2cc(S(N)(=O)=O)ccc21 (stereo not given) | - | - | - | - | - | - | . | .
O=C(CCN1C(=O)/C(=C/c2ccccc2)SC1=S)NC1CCS(=O)(=O)C1 (stereo not given) | - | - | - | - | - | - | . | .
Cc1ccc(C)c(SCC(=O)NCc2ccco2)c1 | - | - | - | - | - | - | . | .
Cc1cc(C)nc(SCCC(=O)N(C)C)n1 | - | - | - | - | - | 39.4 | - | -
Cn1cnnc1SCC(=O)c1ccc(O)c(O)c1 | - | - | - | - | - | 53 | 35 | -
Cc1nnc(N/N=C/c2cccc(OCc3ccc(Cl)c(Cl)c3)c2)n1N | - | - | - | - | - | 49 | - | -
COc1cc2c(c(OC)c1OC)-c1ccc(N(C)CC(OC)OC)c(=O)cc1[C@@H](NC(C)=O)CC2 | - | - | - | - | - | 45 | - | -
N=C1/C(=C\c2ccc(-c3cccc(Cl)c3)o2)C(=O)N=C2SC=C(c3ccccc3)N12 | - | - | - | - | - | - | . | .
CC(=O)Nc1ccc(NC(=O)c2c(-c3ccccc3Cl)noc2C)cc1 | - | - | - | - | - | - | . | .
COc1ccc(C2CC(c3ccc(Br)cc3)=NN2C(=S)Nc2ccccc2)cc1 (stereo not given) | - | - | - | - | - | 41.8 | - | -
Cc1cc(C)nc(SCC(=O)Nn2cnnc2)n1 | - | - | - | - | - | 52.8 | 40.5 | -
Cc1cc(C)nc(SCNC(=O)c2ccc(F)cc2)n1 | - | - | - | - | - | 50.0 | - | -
Cc1c(C(=O)Nn2cnnc2)oc2ccccc12 | - | - | - | - | - | 81 | 76 | -
COC(=O)C1=C(C(=O)c2ccc(C)cc2)C(c2ccc(O)c(OC)c2)n2nnnc2N1 (stereo not given) | - | - | - | - | - | 60 | - | -
Cc1cccc(OCCSc2nc(N)cc(N)n2)c1 | - | - | - | - | - | 42 | - | -
O=C(Cc1ccccc1)NN1C(=O)/C(=C/c2ccc(C(=O)O)cc2)SC1=S | - | - | - | - | - | 34 | - | -
O=C(O)Cn1cnc2c(=S)nc[nH]c21 | - | - | - | - | - | 57.3 | - | -
N/C(=N\O)c1cn(Cc2ccccc2Cl)c2ccccc12 | - | - | - | - | - | - | . | .
Oc1ccc(/C=N/N(c2ccccc2)c2ccccc2)cc1O | - | - | - | - | - | 67 | 42 | -
Cc1ccc(S(=O)(=O)NCCC(c2ccccc2)c2ccco2)cc1 (stereo not given) | - | - | - | - | - | - | . | .
Cc1csc(NC(=O)CSC2=NS(=O)(=O)c3ccccc3N2)n1 | - | - | - | - | . | . | . | .
CCOc1ccc(C(C)=O)cc1N1C(=O)C2C3C=CC(O3)C2C1=O (stereo not given) | - | 49 | - | - | - | - | . | .
SMILES | HKDC1 inhibitor | A3G deaminase | PfGluPho inh | APOBEC3A inh | UBC9 SUMO inh | PfM18AAP inh-1 | PfM18AAP inh-2 | CTSL1 counter
CCOc1ccc(NC(=O)N(C2CCCCC2)C2CCN(C(C)=O)CC2)cc1 | - | - | - | - | . | - | . | .
Cc1cc(C)c(S(=O)(=O)Nc2ccc(O)c(Sc3ncn[nH]3)c2)c(C)c1 | - | - | - | - | - | 48.9 | - | -
N#CCOc1ccc2oc(-c3ccco3)cc(=O)c2c1 | . | - | . | - | 52 | - | . | .
CC(=O)c1cccc(CN2CCN(CCc3ccccc3)C(CCO)C2)c1 (stereo not given) | - | - | - | - | - | - | . | .
Cc1nn(C2CCS(=O)(=O)C2)c(Cl)c1/C=C/C(=O)OCC(=O)N(C)C (stereo not given) | - | - | - | - | - | - | . | .
N#C/C(=C\c1ccc(OCc2ccc(Br)cc2)cc1)C(=O)Nc1cccc(C(=O)O)c1 | - | . | - | . | - | - | . | .
Cc1cccc(NC(=S)NCc2ccco2)n1 | - | - | - | - | - | 37.8 | - | -
O=C1C=C(N2CCN(c3ccccn3)CC2)C(=O)c2c(O)ccc(O)c21 | - | . | - | . | . | . | . | .
O=c1[nH]cnc2[nH]ncc12 | - | - | - | - | - | 48.9 | - | -
COc1cccc(/C=N/c2sc(Cc3ccccc3)c(C)c2C(N)=O)c1O | - | - | - | - | - | 34 | - | -
CCOC(=O)c1ccc(N2CSC3=C(C#N)C(c4ccc(OC)cc4OC)CC(=O)N3C2)cc1 (stereo not given) | - | - | - | - | - | - | . | .
CC(C)=CCc1c(O)ccc2c1OC(c1ccc(O)c(O)c1)CC2=O (stereo not given) | - | - | - | - | - | 62 | 55 | -
COc1ccc(NC(C)C(=O)N/N=C/c2c(O)ccc3ccccc23)cc1 (stereo not given) | - | - | - | - | - | - | . | .
CCN(CC(=O)NCc1cccs1)C(=O)c1cccc(S(=O)(=O)Nc2cccc(C)c2)c1 | - | - | - | - | . | . | . | .
CCC(NC(C)C)C(O)c1ccc(O)c(O)c1 (stereo not given) | - | - | - | - | - | 51.6 | - | -
O=C(CSc1nn(-c2ccccc2)c(=S)s1)Nn1cnnc1 | - | - | - | - | - | 53.3 | 73.4 | -
O=C(O)c1cn[nH]c1-n1cnnn1 | - | - | - | - | - | 65.0 | 64.6 | -
COc1ccc2nc(NNC(=O)c3cc(=O)c4ccccc4o3)sc2c1 | - | - | - | - | - | - | . | .
O=c1[nH]c(=S)[nH]c2nc(-c3ccccc3)cnc12 | - | - | - | - | . | . | . | .
O=C(C1CCN(c2ncnc3c2sc2cccc(F)c23)CC1)N1CCCC1 | . | - | . | - | - | - | . | .
O=C(CSc1ccccn1)N1CCN(c2ccc(Cl)cc2)CC1 | - | - | - | - | - | 33 | - | -
CCOC(=O)C1=C(C)NC(=S)NC1c1ccco1 (stereo not given) | - | - | - | - | - | 35 | - | -
